# bovine MsrA act: activates bovine MsrA enzyme; 360,000 tested, 0.3% active; AID 602163; activation, % at 10.6 µM; purified bovine MsrA, absorbance read-out; in the data active means activation above about 7.5%;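 further: 0% = vehicle and 100% = reference activator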
# VIM-2 inh: blocks Pseudomonas aeruginosa VIM-2 metallo-beta-lactamase; purified VIM-2, nitrocefin hydrolysis, epi-absorbance fluorescence; AID 1527; 290,000 tested, 0.89% active; inhibition, % at 5.6 µM;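 active means inhibition above the mean of all tested compounds plus 3 SD, cutoff set per screening run, cut at about 7.5% in these data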;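 further: red hydrolysis product quenches plate fluorescence so inhibitors raise well fluorescence; 0% = enzyme with DMSO and 100% = DMSO without enzyme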
# PKA-R2B act: PKA-R2B complex activation; 340,000 tested, 0.079% active; activation, % at 11.4 µM; PKA-R2B holoenzyme dissociation, Cy5-IP20 fluorescence polarization; R2B truncated from residue 108, S112A mutant; 0% DMSO only, 100% 113 µM cGMP;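 active means activation above a cutoff set at the mean over all compounds plus 3 SD, cut at about 18% in these data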;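 further: higher means more holoenzyme dissociation and a rise in polarization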
# Target sequence (P31323 whole entry, looked up, other chains not shown, the tested form may be a part): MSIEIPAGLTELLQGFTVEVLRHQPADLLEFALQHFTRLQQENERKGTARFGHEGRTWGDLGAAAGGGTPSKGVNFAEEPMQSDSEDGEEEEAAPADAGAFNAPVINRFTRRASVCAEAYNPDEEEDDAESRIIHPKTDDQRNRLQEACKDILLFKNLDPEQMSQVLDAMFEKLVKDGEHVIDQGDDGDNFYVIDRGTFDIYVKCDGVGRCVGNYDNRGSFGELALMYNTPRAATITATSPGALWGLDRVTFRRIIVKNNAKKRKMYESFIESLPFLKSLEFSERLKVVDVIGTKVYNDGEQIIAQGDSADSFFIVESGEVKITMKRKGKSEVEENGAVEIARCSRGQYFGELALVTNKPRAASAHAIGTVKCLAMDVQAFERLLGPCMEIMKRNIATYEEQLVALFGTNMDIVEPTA
# MsrA inh: inhibits bovine methionine sulfoxide reductase A; purified bovine MsrA, absorbance read-out; AID 651718; 360,000 tested, 0.75% active; inhibition, % at 15.5 µM;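 further: 0% = vehicle wells with enzyme and 100% = reference inhibitor wells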
# PKA-R1A activ: activates the PKA-R1A holoenzyme complex. P00514+P68181. PKA-R1A dissociation, Cy5-IP20 fluorescence polarization; scaled: DMSO 0%, 113 µM cGMP 100%. activation, % at 11.4 µM. 340,000 tested, 0.083% active;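 active means percent activation above the mean of all tested compounds plus 3 SD, cut at about 19% in these data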;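 further: higher means more PKAc released from R1A so a rise in polarization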
# IMP-1 inh: inhibitors of Pseudomonas aeruginosa IMP-1 metallo-beta-lactamase. purified IMP-1, nitrocefin hydrolysis, epi-absorbance fluorescence. inhibition, % at 5.6 µM. 290,000 tested, 0.45% active. AID 1556;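 active means inhibition above the mean plus 3 SD of all compounds in the same screening run, cut at about 4.5% in these data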;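 further: 0% = IMP-1 with DMSO and 100% = DMSO wells lacking enzyme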
#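 Material – recombinant IMP-1 enzyme, purified · Amount – IMP-1 0.2 nM before substrate addition · Medium – HEPES buffer pH 7.1 with ZnSO4 and Brij 35 · Timing – 25 °C, 15 min preincubation, 25 min reaction · Measured by – plate fluorescence quenching by hydrolysis product, ex 480/em 530 nm · Read-out – percent enzyme inhibition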
# MsrA inh confirm: confirmation of bovine MsrA inhibitors | shares compounds with MsrA inh | purified bovine MsrA, absorbance read-out | inhibition, % at 15.5 µM | 2,300 tested, 41% active | AID 651822;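 further: coupled to thioredoxin reductase with NADPH and selenocystamine and DMSO as substrate; 0% = vehicle only and 100% = full effect of reference inhibitor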
# * hit, by the source's call; / = not tested or not shown. Rows were chosen to be rich in hits. Some 2.1% of all compounds tested hit in one or more screens of this group. Unless noted, no stated cut-off is given here; in the data, active means inhibition above about 4.5%; inactive means the rest.
SMILES,bovine MsrA act,VIM-2 inh,PKA-R2B act,MsrA inh,PKA-R1A activ,IMP-1 inh,MsrA inh confirm
COCCNC(=O)c1cc2cc3ccc(OC)cc3nc2o1,-5,-7,-8,4.8*,-9,-4,4
COc1ccccc1OCCCCn1c(C(C)O)nc2ccccc21 (stereo unspecified),-5,-1,1,1,-5,-3,/
CN(/N=C/c1ccncc1)c1cnc2ccccc2n1,-17,1,4,4.7*,7,-3,4
COC(=O)[C@]12C[C@H](CC(=O)NCC34CC5CC(CC(C5)C3)C4)C(=O)N(Cc3ccccc3)C1=C[C@H](C(C)C)O[C@@H]2C1CC1,/,/,/,0,/,/,/
CN(C)c1ccc(C(=O)Nc2nnc(C3=COCCO3)o2)cc1,-10,-2,-8,5.1*,-9,0,4
Cc1ccccc1Nc1nc(N)nc(COC(=O)[C@@H](NC(=O)c2c(F)cccc2F)C(C)C)n1,1,/,-5,0,3,/,/
CSc1nc(C)cc(Oc2ccc(OCC(N)=O)nn2)n1,-3,0,-8,-1,-6,-2,/
CC(C)COC(=O)N1CCCCC1c1cc(C(=O)NCc2ccccc2)no1 (stereo unspecified),-1,/,/,-1,/,/,/
Nc1ccccc1C(=O)N=Nc1[nH]c(N)c2ccccc12,-5,-6,4,5.4*,2,-5,4
COc1ccc(/C=C/C(=O)Nc2nc(C)c(C(=O)N(C)C)s2)cc1,-6,-3,-8,5.4*,-1,-5,6.5*
CC(=O)Nc1ccc(NC(=O)CSc2nc3c(=O)n(C)c(=O)n(C)c3n2C)cc1,-3,/,4,0,-7,/,/
CC(C)C[C@H]1COc2ccc(Cl)cc2S(=O)(=O)N1C[C@H](NC(=O)OC(C)(C)C)C(C)C,/,/,/,-1,/,/,/
CSc1ccc(/C=C/C(=O)NC(=O)c2ccccc2O)cc1,-12,-3,-10,6.0*,-14,-3,4.7*
COc1cc(Cl)ccc1OC1(C)CCN(Cc2cccn2-c2nccs2)C1 (stereo unspecified),-2,/,/,0,/,/,/
CCn1c(=N)c(C(=O)NC)cc2c(=O)n3cccc(C)c3nc21,-8,/,-16,2,0,/,/
COc1cc2c(cc1OC)/C(=C/C(C)=O)OC2,/,/,/,6.9*,/,/,4
CC1=C(C(=O)OCC2CCCCC2)C(c2cccc(O)c2)NC(=O)N1 (stereo unspecified),0,-2,-5,/,-7,-4,/
CCn1c(SC(C)C(=O)Nc2ccc(N3CCOCC3)cc2)nnc1C1CC1 (stereo unspecified),-3,/,17,0,0,/,/
O=C(/C=C/c1cccs1)Nc1nncs1,-6,-1,2,5.9*,1,-4,4
CC1(C(=O)NS(=O)(=O)c2cccc(C#N)c2)CCN1C(=O)Cc1ccccc1Cl (stereo unspecified),-1,/,/,1,/,/,/
C=CCc1c(C)nc(C)nc1N/N=C/c1ccc(N(C)C)cc1,-15,-3,3,6.8*,-9,-3,5.0*
CC(=O)c1ccc(NC(=O)CSc2nnc(-c3ccncc3)n2C2CC2)cc1,0,/,8,1,1,/,/
COc1ccccc1OCCNC(=O)c1ccc(C)c(S(=O)(=O)N2CCOCC2)c1,0,/,-12,1,2,/,/
NC(Cc1ccc(O)cc1)C(=O)NN=Cc1ccccc1Cl (stereo unspecified),/,/,/,1,/,/,/
COc1ccc(/C=C2\SC(=O)N(CCNC(=O)C3=COCCO3)C2=O)cc1,-3,/,4,8.5*,-7,/,3
SMILES,bovine MsrA act,VIM-2 inh,PKA-R2B act,MsrA inh,PKA-R1A activ,IMP-1 inh,MsrA inh confirm
O=C(CSCc1ccccc1)N1CCN(c2ccc(F)cc2)CC1,4,1,-13,0,-9,-1,/
O=C(CSc1ccc(-c2ccccn2)nn1)Nc1cccc(F)c1,-1,-2,0,0,2,-5,/
Cc1cc(/C=C(\C#N)C(=O)O)c(C)n1CC1CCCO1 (stereo unspecified),-1,-2,6,5.2*,-2,-3,6.2*
Nc1ccc(-c2nc3ncccc3o2)c(O)c1,-7,-3,-1,9.8*,4,-3,7.2*
CCC(C)[C@H]1CNC(=O)C(=O)N1CC(C)(C)C (stereo partly specified),-9,/,/,0,/,/,/
O=C1c2ccc3c4c(ccc(c24)C(=O)N1NC(=O)C(F)(F)F)CC3,-2,3,3,2,-10,-4,/
Cc1csc2ncc(C(=O)N3CCCc4ccccc43)c(=O)n12,-3,-1,-8,4.7*,5,-2,3
COc1ccc(-c2cc3ccc(OCc4nn[nH]n4)cc3oc2=O)cc1OC,-5,2,11,6.5*,-2,3,4
COc1ccc(C(=O)/C(C#N)=N/Nc2ccccc2[N+](=O)[O-])cc1,-1,-1,-7,3,0,-2,/
CCN(CC)c1cc(C)c(C#N)c2nc3ccccc3n12,-2,-3,14,2,2,-4,/
O=C(OCc1ccccc1)N1CCC2CC1c1c(Cl)cccc12 (stereo unspecified),0,/,-2,5.6*,14,/,0
Cc1ccccc1-c1cc2c(nn1)-c1ccccc1C2=O,2,3,-9,5.9*,-1,-5,0
COC(=O)c1c[nH]n2c(=O)c(C(C)C)c(C)nc12,-2,0,-12,-1,-2,-4,/
O=c1c2ccccc2oc2cc(-c3ccc(CN4CCOCC4)cc3)ccc12,-3,/,-8,2,6,/,/
COc1ccc(/C=C/C(=O)Nc2ccncc2)cc1OC,-8,0,-1,5.8*,8,-2,4
CCCCn1cnc2c(SCc3ccccc3Cl)nc(N)nc21,-2,/,4,0,1,/,/
N#C/C(=C(/O)COC(=O)c1cccnc1Cl)c1nc2ccccc2[nH]1,-2,3,-5,4.7*,15,-2,1
O=C(CN1C(=O)S/C(=C/C=C/c2ccccc2)C1=O)Nc1ccc(C(=O)O)cc1,-4,1,-2,5.3*,-6,0,5.8*
O=C(/C=C/c1cccs1)Nc1scc(-c2ccccc2)c1C(=O)O,-9,1,8,11*,6,-1,5.6*
CCCS(=O)(=O)NC(=O)C1(C)CCN(C(=O)Cc2ccc(OC)c(OC)c2)C1 (stereo unspecified),1,/,/,0,/,/,/
CCc1cccc(N=c2c([N+](=O)[O-])nn(-c3ccc(Cl)cc3)n2O)c1,-3,-4,-7,5.4*,2,-4,5.3*
COC(=O)[C@@]12C[C@@H](CC(=O)NCCCCc3ccccc3)C(=O)N(Cc3ccc4c(c3)OCO4)C1=CCC(C)(C)C2,/,/,/,0,/,/,/

# Source: PubChem BioAssay (The Scripps Research Institute Molecular Screening Center)
